XiGFP reactiv: reactivates the inactive X chromosome in mouse fibroblasts; XiGFP mouse fibroblasts, % GFP-positive cells imaging, 3 d; cells co-treated with 5-aza-dC sensitizer; scaled so ellipticine positive control = 100%; activation, % at 7.58 µM; 360,000 tested, 0.055% active;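 active = mean normalized replicate activation at least 10% and every replicate at or above 10%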;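 note: 0% = median of on-plate neutral control wells and 100% = ellipticine 6 µM median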
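material = 68-5-11 XiGFP fibroblast line | medium = DMEM plus 5-aza-dC sensitizer | schedule = 3 days compound exposure | benchmarks = positive control ellipticine, 6 µM final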
FN deposit inh: fibronectin deposition inhibition | AH1F fibroblasts, Alexa488-fibronectin deposition fluorescence, overnight | inhibition, % at 12.6 µM | 350,000 tested, 0.086% active;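 active = mean inhibition across replicates of 30% or more, regardless of how many single replicates reach that level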;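 note: positive control wells lacked labelled fibronectin entirely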
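Material – AH1F fibroblast monolayer, labelled fibronectin deposition · Reagent – labelled fibronectin 24 nM · Timing – 1 h adhesion, overnight exposure · Measured by – fluorescence at 485 nm excitation, 525 nm emission · Read-out – inhibition of fibronectin deposition signal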
TROY NFkB inh: inhibitors of TROY-dependent NF-kB signaling. Q293 LMP1-TROYcd NF-kB luciferase reporter, 4 h. inhibition, % at 10 µM. 360,000 tested, 0.98% active;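 active = compounds whose plate-normalised and pattern-corrected inhibition of the luciferase reporter signal at the single screening dose is 50% or more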
EWS-Fli inh: EWS/Fli transcriptional activity inhibition; A673 NR0B1-luciferase reporter, viability-normalised; inhibition, % at 12.6 µM; 350,000 tested, 0.67% active; AID 651661;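 active = mean inhibition of at least 50% after viability correction, with every replicate also passing that limit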;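 note: firefly luciferase signal divided by Alamar Blue viability fluorescence both relative to DMSO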
TWEAK-Fn14 inh: TWEAK-Fn14 signaling inhibition; TWEAK-stimulated Fn14 reporter cells, luciferase luminescence, 8 h; inhibition, % at 10 µM; 360,000 tested, 2% active; AID 1159606; in the data active = inhibition above about 50%
LGR2 inh: blocks bursicon-induced cAMP signaling via Drosophila LGR2. HEK293 LGR2, CRE-luciferase, bursicon-stimulated, 4 h. inhibition, % at 9.99 µM. 380,000 tested, 0.35% active. AID 720647;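 active = drop in luminescence signal, shown as inhibition above about 50% in the replicate tests, limit read from the data, passing the limit was not always enough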;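 note: agonist challenge used bursicon conditioned medium at about half maximal strength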
Numbers without * were called inactive; nt = not tested or not shown. Most compounds without a hit are left out; they make up all but 2.3% or so of the library.

SMILES	XiGFP reactiv	FN deposit inh	TROY NFkB inh	EWS-Fli inh	TWEAK-Fn14 inh	LGR2 inh
C=CCC[C@@H](Cc1ccc(F)cc1)C(=O)OC[C@H](Cc1c[nH]c2ccccc12)NC(=O)[C@H](CC=C)CC(=O)N(CCO)Cc1ccccc1	-0.1	-3.3	17.2	8.8	59.7*	35.3
C[C@@H]1CN([C@@H](C)CO)C(=O)c2cc(-c3ccncc3)cnc2O[C@@H]1CN(C)C(=O)c1ccc(F)cc1	-1.3	-12.3	nt	4.8	nt	2.4
CC1CCc2c(sc(NC(=O)c3ccccc3C(=O)O)c2C#N)C1 (stereo unspecified)	0.2	nt	-8.9	-6.2	13.2	-2.8
COc1ccccc1-c1nc(-c2ccccn2)no1	0.1	3.2	66.0*	72.7*	96.1*	78.0*
COc1ccc(NC(=O)N(C)C[C@@H]2Oc3c(NS(=O)(=O)c4ccc(F)cc4)cccc3C(=O)N([C@H](C)CO)C[C@H]2C)cc1	0.8	nt	nt	1.0	nt	6.2
CCOc1ccc2c(c1)C(C)=CC(C)(C)N2S(=O)(=O)c1ccc(NC(C)=O)cc1	1.5	-38.1	29.7	47.1	-6.4	-5.2
COc1ccc(-c2cc3nc(C)n(N)c(=O)c3s2)cc1	0.1	-5.1	81.1*	89.5*	100.5*	100.9*
CCOC(=O)c1[nH]c(C)c(C(=O)OCC(=O)NC2CCS(=O)(=O)C2)c1C (stereo unspecified)	6.2	-14.8	9.9	-1.4	1.6	8.4
C[C@@H]1CN([C@@H](C)CO)S(=O)(=O)c2ccc(-c3ccc(C(=O)N(C)C)cc3)cc2O[C@@H]1CN(C)C(=O)C1CC1	-0.3	nt	nt	-3.1	nt	0.6
Cn1c(C=O)c(-c2ccc3cc[nH]c3c2)c2ccccc21	0.0	-11.6	33.6	-11.3	65.9*	-2.7
Cc1ccc2nc(NC(=O)C3CCN(S(=O)(=O)c4cccs4)CC3)sc2c1	nt	-5.2	39.6	nt	79.5*	33.9
COc1ccccc1C(=O)NC(=S)Nc1ccccc1N1CCCC1	0.2	-5.8	77.8*	-20.1	75.5*	4.6
C[C@H](CO)N1C[C@H](C)[C@H](CN(C)S(=O)(=O)c2ccc(Cl)cc2)Oc2ccc(NC(=O)Nc3ccc4c(c3)OCO4)cc2CC1=O	0.4	-8.8	nt	61.0*	nt	12.8
CN(C)c1ccc(/C=N/NC(=O)c2ccc3c(c2)OCO3)cc1	0.0	5.8	-40.7	-61.6	-0.2	-86.7
COc1cc(C(=S)N2CCOCC2)ccc1OC(=O)c1cc([N+](=O)[O-])cc([N+](=O)[O-])c1	0.0	-5.8	16.5	nt	-11.3	24.8
CC(C)(C)c1nnc(NS(=O)(=O)c2cc(Cl)ccc2Cl)s1	0.0	-1.2	12.3	9.6	1.2	4.2
CC(C)c1c(C(=O)N/N=C/c2cccc(OCc3ccccc3)c2)nnn1-c1nonc1N	0.0	2.3	57.9*	nt	42.9	13.5
Cc1ccc2oc(/N=C(\N)NC(=O)C3CC3)nc2c1	0.0	16.5	30.9	49.5	64.3*	nt
C[C@H](CO)N1C[C@H](C)[C@H](CN(C)Cc2ccc(C(F)(F)F)cc2)Oc2ccc(NS(=O)(=O)c3ccc(Cl)cc3)cc2CC1=O	-1.1	nt	nt	59.2*	nt	-7.8
COc1ccc(C(O)C(CN2CCOCC2)c2ccccc2)cc1F (stereo unspecified)	nt	-6.3	54.5*	nt	74.0*	nt
O=c1cc(Nc2ccc3c(c2)OCCO3)[nH]c(=O)n1-c1ccc(Cl)cc1	0.9	4.9	64.1*	0.8	72.1*	13.7
O=C(CN1CCOCC1)N1CC2(C1)[C@H](c1ccccc1)[C@H](CO)N2Cc1cccc(F)c1	0.0	-11.3	nt	5.6	nt	2.7
Cc1ccc(NS(=O)(=O)c2ccc3c(c2)C(=O)c2ccccc2C3=O)c(C)c1	-0.1	7.0	-9.2	nt	-4.0	7.5
COc1cccc(CN(C)C(=O)c2ccc(S(=O)(=O)Nc3ccccc3F)cc2)c1OC	0.4	1.3	-10.8	0.5	-22.1	16.2
N#CC(=Cc1ccc(-c2ccccc2)cc1)C(=O)c1ccccc1	0.2	0.2	-0.4	-14.1	-19.9	1.2
SMILES	XiGFP reactiv	FN deposit inh	TROY NFkB inh	EWS-Fli inh	TWEAK-Fn14 inh	LGR2 inh
O=[N+]([O-])c1ccc(O)c(/C=N/NC(=S)Nc2ccc(Cl)cc2Cl)c1	-0.1	5.7	33.4	10.7	70.6*	-2.5
OCC1OC(n2cnc3c(NCc4ccccc4O)ncnc32)C(O)C1O (stereo unspecified)	0.0	17.0	17.3	-3.4	59.4*	18.2
Cc1cc2n(n1)SC(Nc1cccc3ccccc13)N2 (stereo unspecified)	nt	-3.9	20.1	nt	19.1	nt
CNC(=O)NC(=O)COC(=O)CCCSc1nc2ccccc2s1	0.4	0.7	40.1	0.9	59.1*	nt
COC(=O)C[C@H]1CC[C@@H]2[C@@H](COc3ccc(NC(=O)Nc4cccc(Cl)c4)cc3C(=O)N2C)O1	0.2	-3.4	nt	-8.9	nt	31.3
COc1ccccc1NC(=O)CSc1nc2sc(C)c(C)c2c(=O)n1C	0.3	-13.9	33.9	17.1	36.5	8.5
Cc1ccc(S(=O)(=O)Nc2cccc3cccnc23)c([N+](=O)[O-])c1	2.3	34.5*	79.2*	6.6	98.7*	-0.4
